Assay results reported in ChEMBL document CHEMBL1152792, “Synthesis and anticonvulsant activity of amino acid-derived sulfamides” (J Med Chem, 2009).
Activity calls are given as the source filed them. The calls are words filed in the database; no cut-off is given here.

What was measured:
[1] = test system: Mus musculus; test: Anticonvulsant activity in albino mouse at 30 mg/kg, ip after 0.5 hrs by MES test; type: functional, organism-based; design: dose 30 mg/kg
Procedure, shortened: (§1)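 NIH Anticonvulsant Drug Development (ADD) program phase I screen in adult male albino mice (18–23 g). Compound given ip in 30% PEG 400 and 10% water at 0.01 mL/g body weight. Seizures were induced electrically (MES) or chemically (PTZ), and animals were tested 0.5 and 4 h after dosing. Result scored as protected/tested animals.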

[2] = test system: Mus musculus; test: Anticonvulsant activity in albino mouse at 30 mg/kg, ip after 4 hrs by MES test; type: functional, organism-based; design: dose 30 mg/kg; procedure, shortened: as §1
[3] = test system: Mus musculus; test: Anticonvulsant activity in albino mouse at 30 mg/kg, ip after 0.5 hrs by PTZ test; type: functional, organism-based; design: dose 30 mg/kg; procedure, shortened: as §1
[4] = test system: Mus musculus; test: Anticonvulsant activity in albino mouse at 100 mg/kg, ip after 0.5 hrs by PTZ test; type: functional, organism-based; design: dose 100 mg/kg; procedure, shortened: as §1
[5] = test system: Mus musculus; test: Anticonvulsant activity in albino mouse at 300 mg/kg, ip after 0.5 hrs by PTZ test; type: functional, organism-based; design: dose 300 mg/kg; procedure, shortened: as §1
[6] = test system: Mus musculus; test: Anticonvulsant activity in albino mouse at 30 mg/kg, ip after 4 hrs by PTZ test; type: functional, organism-based; design: dose 30 mg/kg; procedure, shortened: as §1
[7] = test system: Mus musculus; test: Anticonvulsant activity in albino mouse at 100 mg/kg, ip after 4 hrs by PTZ test; type: functional, organism-based; design: dose 100 mg/kg; procedure, shortened: as §1
[8] = test system: Mus musculus; test: Anticonvulsant activity in albino mouse at 300 mg/kg, ip after 4 hrs by PTZ test; type: functional, organism-based; design: dose 300 mg/kg; procedure, shortened: as §1
[9] = test system: Mus musculus; test: Toxicity in albino mouse at 30 mg/kg, ip after 0.5 hrs by rotarod test; type: organism-based; design: dose 30 mg/kg, route intraperitoneal; details: in vivo
Procedure, shortened: (§2)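 Neurotoxicity was screened by the standardized rotarod test in the ADD phase I protocol. Adult male albino mice (18–23 g) received compound ip in 30% PEG 400 and 10% water at 0.01 mL/g. Animals were tested 0.5 and 4 h post-dose. Result scored as toxic/tested animals.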

[10] = test system: Mus musculus; test: Toxicity in albino mouse at 100 mg/kg, ip after 0.5 hrs by rotarod test; type: organism-based; design: dose 100 mg/kg, route intraperitoneal; details: in vivo; procedure, shortened: as §2
[11] = test system: Mus musculus; test: Toxicity in albino mouse at 300 mg/kg, ip after 0.5 hrs by rotarod test; type: organism-based; design: dose 300 mg/kg, route intraperitoneal; details: in vivo; procedure, shortened: as §2
[12] = test system: Mus musculus; test: Toxicity in albino mouse at 30 mg/kg, ip after 4 hrs by rotarod test; type: organism-based; design: dose 30 mg/kg, route intraperitoneal; details: in vivo; procedure, shortened: as §2
[13] = test system: Mus musculus; test: Toxicity in albino mouse at 100 mg/kg, ip after 4 hrs by rotarod test; type: organism-based; design: dose 100 mg/kg, route intraperitoneal; details: in vivo; procedure, shortened: as §2
[14] = test system: Mus musculus; test: Toxicity in albino mouse at 300 mg/kg, ip after 4 hrs by rotarod test; type: organism-based; design: dose 300 mg/kg, route intraperitoneal; details: in vivo; procedure, shortened: as §2
[15] = test system: Mus musculus; test: Anticonvulsant activity in ip dosed albino mouse after 2 hrs by MES test; type: functional
Procedure, shortened: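 Phase II quantitative MES test in adult male albino mice (18–23 g). Compound given ip in 30% PEG 400 and 10% water at 0.01 mL/g. Testing was done at the previously determined time of peak effect. Six mice per dose group; ED50 (dose protecting 50% of animals, μmol/kg) calculated from the dose–response curve.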

[16] = species on record: Mus musculus; test: Ratio of valproic acid ED50 to compound ED50 in albino mouse after 2 hrs by MES test; type: functional
Procedure, shortened: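 The compound ED50 came from ip dosing in male albino mice (six per dose) at the time of peak effect. The valproate ED50 was taken from earlier literature.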

[17] = test system: Mus musculus; test: Anticonvulsant activity in albino mouse at 100 mg/kg, ip after 4 hrs by MES test; type: functional, organism-based; design: dose 100 mg/kg; procedure, shortened: as §1
[18] = test system: Mus musculus; test: Anticonvulsant activity in albino mouse at 300 mg/kg, ip after 4 hrs by MES test; type: functional, organism-based; design: dose 300 mg/kg; procedure, shortened: as §1
[19] = test system: Mus musculus; test: Anticonvulsant activity in albino mouse at 100 mg/kg, ip after 0.5 hrs by MES test; type: functional, organism-based; design: dose 100 mg/kg; procedure, shortened: as §1
[20] = test system: Mus musculus; test: Anticonvulsant activity in albino mouse at 300 mg/kg, ip after 0.5 hrs by MES test; type: functional, organism-based; design: dose 300 mg/kg; procedure, shortened: as §1

| Structure (SMILES) | Activity [1] | Activity [2] | Activity [3] | Activity [4] | Activity [5] | Activity [6] | Activity [7] | Activity [8] | Activity [9] | Activity [10] | Activity [11] | Activity [12] | Activity [13] | Activity [14] | ED50 [15] [µmol/kg] | Ratio ED50 [16] | Activity [17] | Activity [18] | Activity [19] | Activity [20] |
| --- | --- | --- | --- | --- | --- | --- | --- | --- | --- | --- | --- | --- | --- | --- | --- | --- | --- | --- | --- | --- |
| CCCC(CCC)CNS(=O)(=O)NCC(=O)OC | inactive | inactive | inactive | inactive | inactive | inactive | inactive | inactive | Non-toxic | Non-toxic | Non-toxic | Non-toxic | Non-toxic | Non-toxic | 139 | 7.3 |  |  |  |  |
| COC(=O)CCNS(=O)(=O)NCCC(=O)OC | inactive | inactive | inactive | inactive | inactive | inactive | inactive | inactive | Non-toxic | Non-toxic | Non-toxic | Non-toxic | Non-toxic | Non-toxic |  |  | inactive | inactive |  |  |
| COC(=O)CNS(=O)(=O)NC(=O)OC(C)(C)C | inactive | inactive | inactive | inactive | inactive | inactive | inactive | inactive | Non-toxic | Non-toxic | Non-toxic | Non-toxic | Non-toxic | Non-toxic |  |  | inactive | inactive | inactive | inactive |
| COC(=O)CCNS(=O)(=O)NC1CCCCC1 | inactive | inactive |  |  |  |  |  |  | Non-toxic | Non-toxic | Non-toxic | Non-toxic | Non-toxic | Non-toxic |  |  |  | inactive |  | inactive |
| COC(=O)CNS(=O)(=O)N(Cc1ccccc1)C(=O)OC(C)(C)C | inactive | inactive | inactive | inactive | inactive | inactive | inactive | inactive | Non-toxic | Non-toxic | Non-toxic | Non-toxic | Non-toxic | Non-toxic |  |  | inactive | inactive | inactive | inactive |
| COC(=O)CNS(=O)(=O)NCc1ccccc1 | inactive | inactive | inactive | inactive | inactive | inactive | inactive | inactive | Non-toxic | Non-toxic | Non-toxic | Non-toxic | Non-toxic | Non-toxic |  |  | inactive | inactive | inactive | inactive |
| CCCCNS(=O)(=O)NCCC(=O)OC |  |  | inactive | inactive | inactive | inactive | inactive | inactive | Non-toxic | Non-toxic | Non-toxic | Non-toxic | Non-toxic | Non-toxic | 71 | 14.2 |  |  |  |  |
